In ChEMBL document CHEMBL1122579, “Synthesis and biological activity of nucleosides and nucleotides related to the antitumor agent 2-beta-D-ribofuranosylthiazole-4-carboxamide” (J Med Chem, 1984):

Tests used:
Mus musculus [1] = species: Mus musculus; experiment: Compound was evaluated for the cytotoxicity to L1210 leukemia cells in culture at ~1.6-fold higher concentrations and expressed as ID50; type: functional; conditions: read-out: ID50 (the source's name)
Mus musculus [2] = experiment: Mice were inoculated intraperitoneally with L1210 leukemia cells and the percentage ILS of the mice with the compound was evaluated at a dose of 50 mg/kg; type: functional; conditions: L1210, ip, route intraperitoneal
Outline: (§1)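 Mice implanted ip with L1210 leukemia, in groups of six, with 36 untreated controls. Drug given ip on days 1-5 at 50-800 mg/kg. Endpoint was median life span in days, with percent increase in life span (ILS) relative to untreated controls. Body weight change was taken as day 5 minus day 1 average weight.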

Mus musculus [3] = experiment: Mice were inoculated intraperitoneally with L1210 leukemia cells and the percentage ILS of the mice with the compound was evaluated at a dose of 100 mg/kg; type: functional; conditions: L1210, ip, route intraperitoneal; outline: as §1
Mus musculus [4] = experiment: Mice were inoculated intraperitoneally with L1210 leukemia cells and the change in body weight of the mice with the compound was evaluated at a dose of 200 mg/kg; type: functional; conditions: route intraperitoneal
Outline: (§2)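 Mice received intraperitoneally implanted L1210 leukemia, with groups of six treated mice and 36 untreated controls. Compound was given intraperitoneally on days 1-5. Body weight change was the average weight on day 5 minus the average on day 1, in grams. Median life span and % ILS were recorded against the untreated controls.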

Mus musculus [5] = experiment: Mice were inoculated intraperitoneally with L1210 leukemia cells and the median life span of the mice with the compound was evaluated at a dose of 400 mg/kg; type: functional; conditions: route intraperitoneal; outline: as §1
Mus musculus [6] = experiment: Mice were inoculated intraperitoneally with L1210 leukemia cells and the percentage ILS of the mice with the compound was evaluated at a dose of 200 mg/kg; type: functional; conditions: L1210, ip, route intraperitoneal; outline: as §1
Mus musculus [7] = experiment: Mice were inoculated intraperitoneally with L1210 leukemia cells and the median life span of the mice with the compound was evaluated at a dose of 50 mg/kg; type: functional; conditions: route intraperitoneal; outline: as §1
Mus musculus [8] = experiment: Mice were inoculated intraperitoneally with L1210 leukemia cells and the percentage ILS of the mice with the compound was evaluated at a dose of 800 mg/kg; type: functional; conditions: L1210, ip, route intraperitoneal; outline: as §1
Mus musculus [9] = experiment: Mice were inoculated intraperitoneally with L1210 leukemia cells and the median life span of the mice with the compound was evaluated at a dose of 800 mg/kg; type: functional; conditions: route intraperitoneal; outline: as §1
Mus musculus [10] = experiment: Mice were inoculated intraperitoneally with L1210 leukemia cells and the median life span of the mice with the compound was evaluated at a dose of 200 mg/kg; type: functional; conditions: route intraperitoneal; outline: as §1
Mus musculus [11] = experiment: Mice were inoculated intraperitoneally with L1210 leukemia cells and the change in body weight of the mice with the compound was evaluated at a dose of 400 mg/kg; type: functional; conditions: route intraperitoneal; outline: as §2
Mus musculus [12] = experiment: Mice were inoculated intraperitoneally with L1210 leukemia cells and the change in body weight of the mice with the compound was evaluated at a dose of 800 mg/kg; type: functional; conditions: route intraperitoneal; outline: as §2
Mus musculus [13] = experiment: Mice were inoculated intraperitoneally with L1210 leukemia cells and the median life span of the mice with the compound was evaluated at a dose of 100 mg/kg; type: functional; conditions: route intraperitoneal; outline: as §1
Mus musculus [14] = experiment: Mice were inoculated intraperitoneally with L1210 leukemia cells and the change in body weight of the mice with the compound was evaluated at a dose of 50 mg/kg; type: functional; conditions: route intraperitoneal; outline: as §2
Mus musculus [15] = experiment: Mice were inoculated intraperitoneally with L1210 leukemia cells and the change in body weight of the mice with the compound was evaluated at a dose of 100 mg/kg; type: functional; conditions: route intraperitoneal; outline: as §2
Mus musculus [16] = experiment: Mice were inoculated intraperitoneally with L1210 leukemia cells and the percentage ILS of the mice with the compound was evaluated at a dose of 400 mg/kg; type: functional; conditions: L1210, ip, route intraperitoneal; outline: as §1
Mus musculus [17] = experiment: Mice were inoculated intraperitoneally with L1210 leukemia cells and the median life span of the mice with the compound was evaluated at a dose of 25 mg/kg; type: functional; conditions: route intraperitoneal
Mus musculus [18] = experiment: Mice were inoculated intraperitoneally with L1210 leukemia cells and the percentage ILS of the mice with the compound was evaluated at a dose of 25 mg/kg; type: functional; conditions: L1210, ip, route intraperitoneal
Mus musculus [19] = experiment: Mice were inoculated intraperitoneally with L1210 leukemia cells and the change in body weight of the mice with the compound was evaluated at a dose of 25 mg/kg; type: functional; conditions: route intraperitoneal
[20] = target: purine nucleoside phosphorylase (human) (UniProt P00491); experiment: Compound was evaluated for the concentration which […] inosine phosphorolysis by human lymphoblast purine nucleoside phosphorylase and expressed as IC50
T-cells (human) = experiment: Compound was evaluated for the cytotoxicity to T cells in the presence of 2'-deoxyguanosine and expressed as ED50

SMILES	IC50 (Mus musculus [1]) [µM]	ILS at 50 mg/kg (Mus musculus [2]) [%]	ILS at 100 mg/kg (Mus musculus [3]) [%]	Body weight change (Mus musculus [4]) [g]	Median life span (Mus musculus [5]) [days]	ILS at 200 mg/kg (Mus musculus [6]) [%]	Median life span (Mus musculus [7]) [days]	ILS at 800 mg/kg (Mus musculus [8]) [%]	Median life span (Mus musculus [9]) [days]	Median life span (Mus musculus [10]) [days]	Body weight change (Mus musculus [11]) [g]	Body weight change (Mus musculus [12]) [g]	Median life span (Mus musculus [13]) [days]	Body weight change (Mus musculus [14]) [g]	Body weight change (Mus musculus [15]) [g]	ILS at 400 mg/kg (Mus musculus [16]) [%]	also measured
NC(=O)c1csc([C@@H]2O[C@H](COP(=O)(O)O)[C@@H](O)[C@H]2O)n1	3.2	36	86	-1.4	15.2	159	11.3	96	16.3	21.5	-2	-3.6	15.5	-0.6	-1	83	
NC(=O)c1csc([C@@H]2O[C@H](CO)[C@@H](O)[C@H]2O)n1 [TIAZOFURIN]	1.9	66	82	-2.9	16.2	103	13.5	85	15	16.5	-3.9	-4.4	14.8	-2.1	-2.5	100	Median life span (Mus musculus [17]): 12.8 days; ILS at 25 mg/kg (Mus musculus [18]): 58%; Body weight change (Mus musculus [19]): -2.6 g
N=C(N)c1csc([C@@H]2O[C@H](CO)[C@@H](O)[C@H]2O)n1																	IC50 [20]: 300 µM; EC50 (T-cells (human)): 77 µM
NC(=O)c1csc([C@@H]2O[C@@H]3COP(=O)(O)O[C@H]3[C@H]2O)n1		14	23	-1.9	18	52	13.3			17.7	-3.1		14.3	-1.1	-0.6	55	
